ChEMBL document CHEMBL1141963, “Ketene aminal-based lactam derivatives as a novel class of orally active FXa inhibitors” (Bioorg Med Chem Lett, 2005)

Legend:
[1] = Binding affinity to trypsin; design: species or system Homo sapiens
How it was run: (§1)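 Human enzymes, each assayed against a low-molecular-weight synthetic substrate. Ki was calculated from IC50 assuming competitive inhibition, as Ki = IC50/(1 + [S]/Km), where [S] is the substrate concentration in the assay and Km the substrate's Michaelis constant. Values are averages of two independent determinations.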

Coagulation factor X [2] = molecular target: T1, Coagulation factor X (Homo sapiens, UniProt P00742); assay: Inhibitory activity against human FXa
Target sequence in this assay (P00742 41-179 limits assumed): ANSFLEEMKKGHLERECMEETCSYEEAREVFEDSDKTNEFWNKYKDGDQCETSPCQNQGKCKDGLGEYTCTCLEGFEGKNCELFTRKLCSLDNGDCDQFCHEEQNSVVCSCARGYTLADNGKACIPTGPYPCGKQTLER
Target sequence in this assay (P00742 235-488 limits assumed): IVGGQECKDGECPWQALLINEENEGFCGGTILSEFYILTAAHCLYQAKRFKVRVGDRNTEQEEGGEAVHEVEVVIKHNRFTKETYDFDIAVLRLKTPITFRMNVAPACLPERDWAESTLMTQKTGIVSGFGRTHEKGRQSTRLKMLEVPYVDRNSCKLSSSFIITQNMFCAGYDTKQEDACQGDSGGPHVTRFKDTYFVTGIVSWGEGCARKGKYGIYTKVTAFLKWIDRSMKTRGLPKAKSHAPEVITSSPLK

Coagulation factor X [3] = molecular target: T1, Coagulation factor X; assay: Anticoagulant potency in human plasma as measured by prothrombin time
Target sequence in this assay (P00742 whole entry, looked up): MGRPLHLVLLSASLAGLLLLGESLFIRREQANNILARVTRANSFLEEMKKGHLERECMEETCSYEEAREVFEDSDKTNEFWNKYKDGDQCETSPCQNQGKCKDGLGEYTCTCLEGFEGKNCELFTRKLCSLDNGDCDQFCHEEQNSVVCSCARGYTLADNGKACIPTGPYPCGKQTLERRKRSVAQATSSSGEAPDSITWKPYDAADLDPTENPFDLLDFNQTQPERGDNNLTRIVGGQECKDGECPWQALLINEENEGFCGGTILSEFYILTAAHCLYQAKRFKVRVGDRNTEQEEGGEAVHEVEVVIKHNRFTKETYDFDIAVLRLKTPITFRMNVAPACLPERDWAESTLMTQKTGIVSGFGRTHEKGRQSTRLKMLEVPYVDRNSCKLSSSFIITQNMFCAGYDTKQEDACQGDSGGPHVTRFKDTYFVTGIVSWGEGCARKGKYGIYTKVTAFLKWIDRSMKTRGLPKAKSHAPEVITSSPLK

Prothrombin = Prothrombin (Homo sapiens, UniProt P00734); assay: Binding affinity to thrombin; how it was run: as §1
[4] = molecular target: Tissue-type plasminogen activator (Homo sapiens, UniProt P00750); assay: Binding affinity to tPA; how it was run: as §1
Sequence of Tissue-type plasminogen activator (P00750 whole entry): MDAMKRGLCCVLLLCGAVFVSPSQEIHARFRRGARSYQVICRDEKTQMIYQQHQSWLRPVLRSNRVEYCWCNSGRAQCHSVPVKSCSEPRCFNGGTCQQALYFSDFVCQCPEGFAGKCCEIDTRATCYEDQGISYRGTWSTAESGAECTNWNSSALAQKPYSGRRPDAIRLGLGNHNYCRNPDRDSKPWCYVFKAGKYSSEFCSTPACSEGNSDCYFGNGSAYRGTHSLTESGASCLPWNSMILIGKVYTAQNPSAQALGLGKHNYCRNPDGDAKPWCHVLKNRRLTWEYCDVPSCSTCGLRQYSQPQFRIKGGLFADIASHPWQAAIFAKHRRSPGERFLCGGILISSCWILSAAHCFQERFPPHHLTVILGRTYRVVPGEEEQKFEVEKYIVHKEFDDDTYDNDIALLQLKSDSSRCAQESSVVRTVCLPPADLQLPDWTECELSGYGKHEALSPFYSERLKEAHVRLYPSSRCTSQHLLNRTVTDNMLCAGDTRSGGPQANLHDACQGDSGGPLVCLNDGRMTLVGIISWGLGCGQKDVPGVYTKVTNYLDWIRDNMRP

Plasminogen = Plasminogen (Homo sapiens, UniProt P00747); assay: Binding affinity to plasmin; how it was run: as §1
Sequence of Plasminogen (P00747 97-580 limits assumed): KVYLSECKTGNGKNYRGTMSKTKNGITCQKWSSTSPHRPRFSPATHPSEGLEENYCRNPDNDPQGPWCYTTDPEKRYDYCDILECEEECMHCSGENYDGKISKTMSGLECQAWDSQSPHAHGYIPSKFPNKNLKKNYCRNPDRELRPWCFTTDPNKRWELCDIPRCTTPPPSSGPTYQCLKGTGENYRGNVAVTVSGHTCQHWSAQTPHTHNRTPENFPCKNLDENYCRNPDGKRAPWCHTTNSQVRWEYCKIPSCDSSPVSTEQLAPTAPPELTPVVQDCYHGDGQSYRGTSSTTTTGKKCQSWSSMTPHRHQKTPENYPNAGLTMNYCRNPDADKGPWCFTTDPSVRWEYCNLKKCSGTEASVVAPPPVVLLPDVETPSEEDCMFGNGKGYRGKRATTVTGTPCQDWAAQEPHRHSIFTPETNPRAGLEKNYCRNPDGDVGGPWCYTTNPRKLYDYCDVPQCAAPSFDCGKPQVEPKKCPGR
Sequence of Plasminogen (P00747 581-810 limits assumed): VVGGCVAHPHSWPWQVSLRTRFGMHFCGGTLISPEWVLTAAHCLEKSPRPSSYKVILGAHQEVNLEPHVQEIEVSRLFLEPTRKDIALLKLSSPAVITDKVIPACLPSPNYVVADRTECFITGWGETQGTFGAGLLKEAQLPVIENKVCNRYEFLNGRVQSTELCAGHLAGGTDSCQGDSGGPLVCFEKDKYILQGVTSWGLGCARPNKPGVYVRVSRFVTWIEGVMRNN

Chymotrypsinogen B = Chymotrypsinogen B (Homo sapiens, UniProt P17538); assay: Binding affinity to chymotrypsin; how it was run: as §1
Sequence of Chymotrypsinogen B (P17538 34-164 limits assumed, other chains not shown): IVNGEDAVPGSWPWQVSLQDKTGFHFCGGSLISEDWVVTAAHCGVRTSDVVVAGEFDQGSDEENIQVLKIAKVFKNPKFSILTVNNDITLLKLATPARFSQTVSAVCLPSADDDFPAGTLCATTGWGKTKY
Sequence of Chymotrypsinogen B (P17538 167-263 limits assumed, other chains not shown): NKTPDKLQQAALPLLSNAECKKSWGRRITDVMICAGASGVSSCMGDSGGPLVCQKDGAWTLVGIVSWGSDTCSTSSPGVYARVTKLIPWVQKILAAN

Coagulation factor VII = molecular target: T2, Coagulation factor VII (Homo sapiens, UniProt P08709); assay: Binding affinity to factor VIIa; how it was run: as §1
T2 sequence (P08709 whole entry): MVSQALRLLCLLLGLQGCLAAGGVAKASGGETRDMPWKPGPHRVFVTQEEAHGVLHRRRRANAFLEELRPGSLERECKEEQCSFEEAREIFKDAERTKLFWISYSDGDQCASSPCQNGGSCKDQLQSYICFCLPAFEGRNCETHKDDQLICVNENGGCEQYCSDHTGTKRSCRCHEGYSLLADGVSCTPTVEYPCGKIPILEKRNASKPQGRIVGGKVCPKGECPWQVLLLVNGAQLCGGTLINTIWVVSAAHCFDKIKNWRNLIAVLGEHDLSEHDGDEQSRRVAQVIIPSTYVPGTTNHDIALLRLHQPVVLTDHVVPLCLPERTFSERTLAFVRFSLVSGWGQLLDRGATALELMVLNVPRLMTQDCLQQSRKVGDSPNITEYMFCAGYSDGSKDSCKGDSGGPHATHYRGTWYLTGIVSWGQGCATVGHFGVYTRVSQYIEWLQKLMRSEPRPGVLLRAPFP

[5] = molecular target: Vitamin K-dependent protein C (Homo sapiens, UniProt P04070); assay: Binding affinity to activated protein C; how it was run: as §1
Sequence of Vitamin K-dependent protein C (P04070 43-197 limits assumed): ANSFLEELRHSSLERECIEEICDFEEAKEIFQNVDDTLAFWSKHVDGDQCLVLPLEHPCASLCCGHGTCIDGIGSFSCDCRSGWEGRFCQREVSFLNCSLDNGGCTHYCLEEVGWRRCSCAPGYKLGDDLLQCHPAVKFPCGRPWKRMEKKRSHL
Sequence of Vitamin K-dependent protein C (P04070 212-461 limits assumed): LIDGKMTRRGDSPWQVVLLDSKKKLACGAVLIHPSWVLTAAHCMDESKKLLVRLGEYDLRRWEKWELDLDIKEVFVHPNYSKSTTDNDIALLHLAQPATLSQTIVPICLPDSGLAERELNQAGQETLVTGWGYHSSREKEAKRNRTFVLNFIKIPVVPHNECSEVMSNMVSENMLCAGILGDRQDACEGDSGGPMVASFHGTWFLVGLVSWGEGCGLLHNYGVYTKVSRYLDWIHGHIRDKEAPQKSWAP

[6] = molecular target: Urokinase-type plasminogen activator (Homo sapiens, UniProt P00749); assay: Binding affinity to urokinase; how it was run: as §1
Coagulation factor IX = Coagulation factor IX (Homo sapiens, UniProt P00740); assay: Binding affinity to factor IXa; how it was run: as §1
Sequence of Coagulation factor IX (P00740 47-191 limits assumed): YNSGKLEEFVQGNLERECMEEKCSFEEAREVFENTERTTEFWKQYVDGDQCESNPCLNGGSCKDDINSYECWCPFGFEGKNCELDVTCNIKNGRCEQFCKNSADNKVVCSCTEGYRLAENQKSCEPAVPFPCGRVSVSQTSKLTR
Sequence of Coagulation factor IX (P00740 227-461 limits assumed): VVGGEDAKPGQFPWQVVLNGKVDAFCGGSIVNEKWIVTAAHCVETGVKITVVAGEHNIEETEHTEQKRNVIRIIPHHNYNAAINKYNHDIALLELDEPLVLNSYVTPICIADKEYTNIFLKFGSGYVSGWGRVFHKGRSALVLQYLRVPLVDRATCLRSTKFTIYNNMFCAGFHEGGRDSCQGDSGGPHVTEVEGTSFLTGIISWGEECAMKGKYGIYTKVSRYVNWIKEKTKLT

Plasma kallikrein = Plasma kallikrein (Homo sapiens, UniProt P03952); assay: Binding affinity to plasma kallikrein; how it was run: as §1
Sequence of Plasma kallikrein (P03952 20-390 limits assumed): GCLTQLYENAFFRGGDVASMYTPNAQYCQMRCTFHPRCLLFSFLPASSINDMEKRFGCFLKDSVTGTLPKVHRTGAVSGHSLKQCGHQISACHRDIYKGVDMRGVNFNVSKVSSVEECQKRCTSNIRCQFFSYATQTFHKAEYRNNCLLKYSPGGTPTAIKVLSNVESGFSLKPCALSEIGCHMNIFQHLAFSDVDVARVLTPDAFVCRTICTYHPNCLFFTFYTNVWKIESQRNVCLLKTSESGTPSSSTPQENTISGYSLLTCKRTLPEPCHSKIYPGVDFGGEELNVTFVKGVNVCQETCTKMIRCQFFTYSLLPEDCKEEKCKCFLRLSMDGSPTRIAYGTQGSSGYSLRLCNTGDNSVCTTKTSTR
Sequence of Plasma kallikrein (P03952 391-638 limits assumed): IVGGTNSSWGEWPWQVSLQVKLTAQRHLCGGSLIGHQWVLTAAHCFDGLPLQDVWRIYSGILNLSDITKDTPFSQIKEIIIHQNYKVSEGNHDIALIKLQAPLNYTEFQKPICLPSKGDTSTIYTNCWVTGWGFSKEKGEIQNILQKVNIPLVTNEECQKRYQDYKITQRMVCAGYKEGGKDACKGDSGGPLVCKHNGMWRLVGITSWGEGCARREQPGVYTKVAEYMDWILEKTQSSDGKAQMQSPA

| SMILES | IC50 (Coagulation factor X [2]) [nM] | 2PT (Coagulation factor X [3]) [µM] | other results |
| --- | --- | --- | --- |
| COc1cccc(N/C(=C\[N+](=O)[O-])N[C@H]2CCCCN(CC(=O)N3CCCC3)C2=O)c1 | 6700 | – | – |
| CCOP(=O)(OCC)/C(C#N)=C(\Nc1ccc2oc(C)cc2c1)N[C@H]1CCCCN(CC(=O)N2CCCC2)C1=O | 658 | > 60 | – |
| COc1ccc(N/C(=C\[N+](=O)[O-])N[C@H]2CCCCN(CC(=O)N3CCCC3)C2=O)cc1 | 3100 | – | – |
| CN(C)c1ccc(N/C(=C\[N+](=O)[O-])N[C@H]2CCCCN(CC(=O)N3CCCC3)C2=O)cc1 | > 34000 | – | – |
| Cc1cc2cc(NC(=N/[C@H]3CCCCN(CC(=O)N4CCCC4)C3=O)/C(C#N)=C(\O)OC(C)(C)C)ccc2o1 | 57 | 60 | – |
| O=C(CN1CCCC[C@H](N/C(=C/[N+](=O)[O-])Nc2ccc3occc3c2)C1=O)N1CCCC1 | 539 | – | – |
| O=C(CN1CCCC[C@H](N/C(=C/[N+](=O)[O-])Nc2ccccc2)C1=O)N1CCCC1 | 16500 | – | – |
| Cc1cc2cc(N/C(N[C@H]3CCCCN(CC(=O)N4CCCC4)C3=O)=C(/C#N)S(=O)(=O)C(C)C)ccc2o1 | 647 | – | – |
| Cc1ccc(N/C(=C\[N+](=O)[O-])N[C@H]2CCCCN(CC(=O)N3CCCC3)C2=O)cc1 | > 34000 | – | – |
| CN(C)c1cccc(N/C(=C\[N+](=O)[O-])N[C@H]2CCCCN(CC(=O)N3CCCC3)C2=O)c1 | 2100 | – | – |
| COc1ccc(N/C(=C\[N+](=O)[O-])N[C@H]2CCCCN(CC(=O)N3CCCC3)C2=O)cc1C | 3400 | – | – |
| O=C(CN1CCCC[C@H](N/C(=C/[N+](=O)[O-])Nc2ccc3c(c2)CCO3)C1=O)N1CCCC1 | 1500 | – | – |
| O=C(CN1CCCC[C@H](N/C(=C/[N+](=O)[O-])Nc2ccc3ccccc3c2)C1=O)N1CCCC1 | 1000 | – | – |

More lines, main results first:

| IC50 (Coagulation factor X [2]) [nM] | 2PT (Coagulation factor X [3]) [µM] | SMILES | other results |
| --- | --- | --- | --- |
| 10 | 10 | Cc1cc2cc(NC(=N/[C@H]3CCCCN(CC(=O)N4CCCC4)C3=O)/C(C#N)=C(\O)OCCCCO)ccc2o1 | Ki [1]: > 5000 nM; Ki (Coagulation factor X [2]): 12 nM; Ki (Prothrombin): 6300 nM; Ki [4]: 16000 nM; Ki (Plasminogen): > 22000 nM; Ki (Chymotrypsinogen B): 9420 nM; Ki (Coagulation factor VII): > 55000 nM; Ki [5]: > 21500 nM; Ki [6]: > 14000 nM; Ki (Coagulation factor IX): > 10000 nM; Ki (Plasma kallikrein): > 19400 nM |
| 57 | 21 | Cc1cc2cc(N/C(N[C@H]3CCCCN(CC(=O)N4CCCC4)C3=O)=C(/C#N)C(=O)N3CCC(C)CC3)ccc2o1 | – |
| 13 | 36 | COc1ccc(/C(O)=C(C#N)/C(=N\[C@H]2CCCCN(CC(=O)N3CCCC3)C2=O)Nc2ccc3oc(C)cc3c2)cc1 | – |
| 46 | 24 | Cc1cc2cc(N/C(N[C@H]3CCCCN(CC(=O)N4CCCC4)C3=O)=C(/C#N)S(C)(=O)=O)ccc2o1 | – |
| 51 | – | Cc1cc2cc(N/C(=C\[N+](=O)[O-])N[C@H]3CCCCN(CC(=O)N4CCCC4)C3=O)ccc2o1 | – |
| 13 | 7 | Cc1cc2cc(N/C(N[C@H]3CCCCN(CC(=O)N4CCCC4)C3=O)=C(/C#N)C(=O)NC(N)=O)ccc2o1 | – |
| 24 | 31 | CCO/C(O)=C(C#N)/C(=N\[C@H]1CCCCN(CC(=O)N2CCCC2)C1=O)Nc1ccc2oc(C)cc2c1 | – |
| 13 | 62 | Cc1cc2cc(NC(=N/[C@H]3CCCCN(CC(=O)N4CCCC4)C3=O)/C(C#N)=C(\O)c3ccc(Cl)cc3)ccc2o1 | – |
| 10 | 31 | Cc1cc2cc(NC(/C=C(\O)c3nccs3)=N/[C@H]3CCCCN(CC(=O)N4CCCC4)C3=O)ccc2o1 | – |
| 17 | 13 | Cc1cc2cc(N/C(N[C@H]3CCCCN(CC(=O)N4CCCC4)C3=O)=C(/C#N)C(N)=O)ccc2o1 | – |
